Test results from paper PMC10864842 (Saudi Pharmaceutical Journal : SPJ, 2024).
“And” between values parts separate entries of the source, which are not always exact repeats. Equal values may be shown once. Read-outs that look alike come from different tables or passages of the source.

Legend:
MDA-MB-231 cells [1] = test: Annexin V-FITC/PI flow cytometry; assay type: cell-based; details: MDA-MB-231, Annexin V-FITC & PI, post-treatment
How it was run: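 MDA-MB-231 cells were kept in DMEM with 10% FBS and 1% streptomycin/penicillin at 37 °C under 5% CO2. Cells were treated with the test compound for 48 h, with doxorubicin as the standard and untreated cells for comparison. Cells were then harvested, rinsed, suspended in PBS, stained with Annexin V-FITC/PI and held 20 min in the dark before flow cytometry. Early apoptosis was Annexin V+/PI−; late apoptosis was Annexin V+/PI+.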

[2] = tested on: MDA-MB-231 breast cancer cells; test: MTT assay on MDA-MB-231 cells; assay type: cell-based; details: Homo sapiens
How it was run: (§1)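 Cells kept in DMEM with 10% (v/v) FBS and 1% (v/v) streptomycin/penicillin at 37 °C and 5% CO2. About 10^4 cells/ml were seeded and grown for 24 h. Test compounds in DMSO were added at 6.25, 12.5, 25, 50 and 100 µg/ml for 24 and 48 h. Medium was replaced with 5 mg/mL MTT for 3–4 h. Formazan was dissolved in acidified isopropanol and read at 630 nm. Viability is expressed as % of untreated cells.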

MDA-MB-231 cells [3] = test: DNA fragmentation by gel electrophoresis; assay type: cell-based; details: post-treatment
How it was run: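 MDA-MB-231 cells kept in DMEM with 10% FBS and 1% streptomycin/penicillin at 37 °C, 5% CO2. Genomic DNA was extracted with a commercial kit from cells before and after test compound treatment, and its quality was checked by nanodrop. DNA plus 1X loading dye was run on agarose gel, viewed under a UV transilluminator and imaged on a gel documentation system. Doxorubicin served as reference.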

MDA-MB-231 cells [4] = test: Morphological study by inverted microscope; assay type: cell-based; details: 48 h
How it was run: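 MDA-MB-231 cells were grown in DMEM with 10% FBS and 1% streptomycin/penicillin at 37 °C, 5% CO2. They were treated with varying concentrations of test compound for 48 h and examined by inverted light microscopy. Phenotypic changes were scored as cell shrinkage, apoptotic body formation and membrane blebbing.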

PI3Kδ = PI3Kδ (Homo sapiens, UniProt O00329); test: PI3Kδ inhibition assay; assay type: biochemical
MDA-MB-231 cells [5] = test: qRT-PCR relative gene expression of P53, BAX and BCL-2; assay type: cell-based; details: MDA-MB-231, 48 h
How it was run: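 RNA was extracted from cells after 48 h of treatment with test compound, and its purity was checked by nanodrop. P53, BAX and BCL-2 expression was normalised to β-actin as the housekeeping gene. Treated and untreated cells were compared by ANOVA.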

[6] = MTT assay on oral epithelial normal cells; assay type: cell-based
How it was run: as §1

KSP ATPase [7] = target: T1, KSP ATPase (Homo sapiens, UniProt P52732); test: Microtubule-activated KSP ATPase kinetic assay; assay type: biochemical
T1 sequence (P52732 1-1056): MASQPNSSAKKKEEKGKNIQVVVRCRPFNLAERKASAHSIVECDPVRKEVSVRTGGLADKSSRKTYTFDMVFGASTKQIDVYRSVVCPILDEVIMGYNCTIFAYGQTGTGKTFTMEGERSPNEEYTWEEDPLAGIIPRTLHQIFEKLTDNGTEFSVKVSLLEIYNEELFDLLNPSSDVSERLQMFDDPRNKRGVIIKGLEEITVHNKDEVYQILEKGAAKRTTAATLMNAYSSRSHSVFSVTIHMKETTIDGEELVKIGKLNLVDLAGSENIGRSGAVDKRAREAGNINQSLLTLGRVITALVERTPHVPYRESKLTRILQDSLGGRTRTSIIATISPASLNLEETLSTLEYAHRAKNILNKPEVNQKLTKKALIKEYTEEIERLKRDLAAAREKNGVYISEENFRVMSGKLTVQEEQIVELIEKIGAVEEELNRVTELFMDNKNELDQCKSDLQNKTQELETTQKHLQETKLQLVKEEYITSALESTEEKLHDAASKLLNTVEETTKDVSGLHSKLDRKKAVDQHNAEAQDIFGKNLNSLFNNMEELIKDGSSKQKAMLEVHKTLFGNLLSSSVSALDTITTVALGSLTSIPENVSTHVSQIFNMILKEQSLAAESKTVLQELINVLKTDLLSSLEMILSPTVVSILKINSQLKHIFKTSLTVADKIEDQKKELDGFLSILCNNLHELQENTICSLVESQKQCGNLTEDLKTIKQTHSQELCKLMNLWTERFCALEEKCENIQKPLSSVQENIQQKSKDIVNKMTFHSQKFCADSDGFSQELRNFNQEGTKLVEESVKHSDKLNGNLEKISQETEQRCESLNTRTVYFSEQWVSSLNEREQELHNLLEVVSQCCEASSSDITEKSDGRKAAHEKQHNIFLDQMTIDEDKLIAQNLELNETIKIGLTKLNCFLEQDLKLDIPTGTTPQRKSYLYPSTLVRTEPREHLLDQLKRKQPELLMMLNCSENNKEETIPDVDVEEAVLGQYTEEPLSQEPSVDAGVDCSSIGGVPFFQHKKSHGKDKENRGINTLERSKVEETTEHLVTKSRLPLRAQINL

KSP ATPase [8] = target: T1, KSP ATPase; test: Microtubule-activated KSP ATPase end-point assay; assay type: biochemical; details: read-out: KSP ATPase inhibition [%]
[9] = MDA-MB-231, 24 h, read-out: IC50 after 24 h (µM)
[10] = MDA-MB-231, 24 h, read-out: IC50 after 24 h in µg/mL
[11] = MDA-MB-231, 48 h, read-out: IC50 after 48 h (µM)
[12] = MDA-MB-231, 48 h, read-out: IC50 after 48 h in µg/mL

PI3Kδ, sequence (O00329 whole entry): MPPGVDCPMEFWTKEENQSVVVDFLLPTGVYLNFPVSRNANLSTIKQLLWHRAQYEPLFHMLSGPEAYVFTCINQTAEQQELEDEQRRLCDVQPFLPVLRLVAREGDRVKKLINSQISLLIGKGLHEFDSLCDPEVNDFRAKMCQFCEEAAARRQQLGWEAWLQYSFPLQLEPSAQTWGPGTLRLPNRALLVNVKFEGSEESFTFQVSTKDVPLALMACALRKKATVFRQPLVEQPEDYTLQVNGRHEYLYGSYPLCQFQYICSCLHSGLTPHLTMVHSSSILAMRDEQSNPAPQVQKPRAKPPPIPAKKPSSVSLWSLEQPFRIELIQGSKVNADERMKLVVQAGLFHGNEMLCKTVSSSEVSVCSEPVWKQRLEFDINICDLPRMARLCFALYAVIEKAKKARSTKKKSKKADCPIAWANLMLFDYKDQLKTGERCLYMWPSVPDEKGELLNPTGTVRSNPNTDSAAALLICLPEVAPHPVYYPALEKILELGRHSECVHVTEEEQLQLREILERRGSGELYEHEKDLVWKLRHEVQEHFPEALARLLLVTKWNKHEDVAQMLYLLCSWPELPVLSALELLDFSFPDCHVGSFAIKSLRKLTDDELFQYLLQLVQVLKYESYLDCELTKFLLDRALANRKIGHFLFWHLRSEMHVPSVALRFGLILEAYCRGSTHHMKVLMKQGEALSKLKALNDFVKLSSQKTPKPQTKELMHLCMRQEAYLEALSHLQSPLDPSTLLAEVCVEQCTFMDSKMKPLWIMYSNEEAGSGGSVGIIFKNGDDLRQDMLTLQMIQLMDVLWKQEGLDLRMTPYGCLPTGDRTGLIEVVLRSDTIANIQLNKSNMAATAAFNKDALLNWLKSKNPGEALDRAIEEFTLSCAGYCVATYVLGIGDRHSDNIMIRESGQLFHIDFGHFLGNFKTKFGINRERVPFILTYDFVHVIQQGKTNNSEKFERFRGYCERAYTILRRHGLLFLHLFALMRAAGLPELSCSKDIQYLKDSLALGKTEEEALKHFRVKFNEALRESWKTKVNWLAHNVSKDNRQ
PI3Kδ, sequence (P27986 whole entry partner): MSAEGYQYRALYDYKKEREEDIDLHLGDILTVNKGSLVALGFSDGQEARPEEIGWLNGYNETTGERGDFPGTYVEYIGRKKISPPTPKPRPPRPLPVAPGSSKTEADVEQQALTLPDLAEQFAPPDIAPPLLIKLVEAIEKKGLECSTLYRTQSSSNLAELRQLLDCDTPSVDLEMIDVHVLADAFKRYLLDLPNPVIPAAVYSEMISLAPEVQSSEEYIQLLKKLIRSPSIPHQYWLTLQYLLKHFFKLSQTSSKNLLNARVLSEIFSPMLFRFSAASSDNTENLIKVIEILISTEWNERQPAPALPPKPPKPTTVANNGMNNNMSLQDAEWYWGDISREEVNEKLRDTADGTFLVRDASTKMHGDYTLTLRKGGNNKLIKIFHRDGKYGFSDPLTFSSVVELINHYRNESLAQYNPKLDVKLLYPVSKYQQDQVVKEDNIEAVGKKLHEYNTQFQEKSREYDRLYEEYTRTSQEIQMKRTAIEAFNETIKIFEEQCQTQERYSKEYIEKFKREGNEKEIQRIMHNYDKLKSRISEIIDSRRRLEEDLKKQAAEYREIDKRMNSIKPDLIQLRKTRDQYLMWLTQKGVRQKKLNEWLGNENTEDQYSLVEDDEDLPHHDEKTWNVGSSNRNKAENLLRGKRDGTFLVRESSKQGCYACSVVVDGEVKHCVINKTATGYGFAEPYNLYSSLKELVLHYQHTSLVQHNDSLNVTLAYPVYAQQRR

| Compound | Number of cells in the early and late apoptosis versus untreated cells (MDA-MB-231 cells [1]) | IC50 [2, 9] [µM] | IC50 [2, 10] [µg/mL] | IC50 [2, 11] [µM] | IC50 [2, 12] [µg/mL] | DNA fragmentation (MDA-MB-231 cells [3]) | Morphological changes of treated cells (MDA-MB-231 cells [4]) | IC50 (PI3Kδ) [µM] | Relative gene expression of BAX (MDA-MB-231 cells [5]) | Relative gene expression of BCL-2 (MDA-MB-231 cells [5]) | Relative gene expression of P53 (MDA-MB-231 cells [5]) | IC50 at 48 h [6] | IC50 (KSP ATPase [7]) [µM] | inhibition at 2 µM (KSP ATPase [8]) [%] |
| --- | --- | --- | --- | --- | --- | --- | --- | --- | --- | --- | --- | --- | --- | --- |
| O=c1c2cc(Cl)ccc2nc(SCc2ccc(F)cc2)n1-c1ccc(F)cc1 [Compound 3e, 6-Chloro-2-((4-fluorobenzyl)thio)-3-(4-fluorophenyl)quinazolin-4(3H)-one] | significant increase | 21.5 | 8.94 ± 0.08 | 9.97 | 4.14 ± 0.11 | internucleosomal fragmentation was noticed | cell shrinkage, apoptotic bodies formation, and membrane blebbing | 0.0454 ± 0.00205 | significant overexpression | downregulation | significant overexpression | 92.1 µg/mL and 222 µM | 0.0684 | 93.3 ± 2.1 |
| O=c1c2cc(Cl)ccc2nc(S)n1-c1ccc(F)cc1 [Compound 1, 6-Chloro-3-(4-fluorophenyl)-2-mercaptoquinazolin-4(3H)-one] | – | 44.3 | 13.6 ± 0.12 | 23.6 | 7.23 ± 0.15 | – | – | – | – | – | – | 80 µg/mL and 261 µM | – | – |
| CC(C)=CCSc1nc2ccc(Cl)cc2c(=O)n1-c1ccc(F)cc1 [Compound 3b, 6-Chloro-3-(4-fluorophenyl)-2-((3-methylbut-2-en-1-yl)thio)quinazolin-4(3H)-one] | significant increase | 47.5 | 17.8 ± 0.12 | 16.3 | 6.1 ± 0.1 | internucleosomal fragmentation was noticed | cell shrinkage, apoptotic bodies formation, and membrane blebbing | 0.0323 ± 0.00218 | significant overexpression | downregulation | significant overexpression | 98 µg/mL and 261 µM | 0.0858 | 89.6 ± 3.42 |
| CCOC(=O)CSc1nc2ccc(Cl)cc2c(=O)n1-c1ccc(F)cc1 [Compound 3c, Ethyl 2-((6-chloro-3-(4-fluorophenyl)-4-oxo-3,4-dihydroquinazolin-2-yl)thio)acetate] | – | 56 | 22 ± 0.13 | 17.8 | 7.01 ± 0.12 | – | – | – | – | – | – | 58.3 µg/mL and 148 µM | – | – |
| Cc1ccc(C(=O)N(CCCN)[C@@H](c2nc3cc(Cl)ccc3c(=O)n2Cc2ccccc2)C(C)C)cc1 [Ispinesib, reference compound] | – | – | – | – | – | – | – | – | – | – | – | – | – | 95.5 ± 2.24 |
| O=C(CSc1nc2ccc(Cl)cc2c(=O)n1-c1ccc(F)cc1)Nc1cccc2ccccc12 [Compound 3l, 2-((6-Chloro-3-(4-fluorophenyl)-4-oxo-3,4-dihydroquinazolin-2-yl)thio)-N-(naphthalen-1-yl)acetamide] | – | 26.9 | 13.18 ± 0.13 | 14.2 | 6.98 ± 0.12 | – | – | – | – | – | – | 79 µg/mL and 161 µM | – | – |
| O=c1c2cc(Cl)ccc2nc(SCc2ccc(Br)cc2F)n1-c1ccc(F)cc1 [Compound 3h, 2-((4-Bromo-2-fluorobenzyl)thio)-6-chloro-3-(4-fluorophenyl)quinazolin-4(3H)-one] | – | 30.2 | 14.89 ± 0.11 | 16.5 | 8.14 ± 0.13 | – | – | 0.0538 ± 0.0031 | – | – | – | 51.4 µg/mL and 104 µM | 0.0735 | 92.6 ± 2.35 |
| O=c1c2cc(Cl)ccc2nc(SCc2ccc(C(F)(F)F)cc2)n1-c1ccc(F)cc1 [Compound 3f, 6-Chloro-3-(4-fluorophenyl)-2-((4-(trifluoromethyl)benzyl)thio)quinazolin-4(3H)-one] | – | 58.9 | 27.39 ± 0.1 | 37 | 17.19 ± 0.12 | – | – | – | – | – | – | 67.8 µg/mL and 146 µM | – | – |
| COc1cccc2c1C(=O)c1c(O)c3c(c(O)c1C2=O)C[C@@](O)(C(=O)CO)C[C@@H]3O[C@H]1C[C@H](N)[C@H](O)[C@H](C)O1 [Doxorubicin, reference compound] | – | – | – | 1.41 | 0.77 ± 0.14 | – | – | – | – | – | – | 40.5 µg/mL and 74.5 µM | – | – |
| O=C1c2ccccc2C(=O)N1CSc1nc2ccc(Cl)cc2c(=O)n1-c1ccc(F)cc1 [Compound 3k, 2-(((6-Chloro-3-(4-fluorophenyl)-4-oxo-3,4-dihydroquinazolin-2-yl)thio)methyl)isoindoline-1,3-dione] | – | 38 | 17.71 ± 0.14 | 18.4 | 8.57 ± 0.1 | – | – | – | – | – | – | 80.5 µg/mL and 173 µM | – | – |
| O=c1c2cc(Cl)ccc2nc(SCc2ccc(Cl)cc2)n1-c1ccc(F)cc1 [Compound 3d, 6-Chloro-2-((4-chlorobenzyl)thio)-3-(4-fluorophenyl)quinazolin-4(3H)-one] | – | 21 | 9.05 ± 0.1 | 15.3 | 6.59 ± 0.09 | – | – | – | – | – | – | 65.4 µg/mL and 152 µM | – | – |
| O=c1c2cc(Cl)ccc2nc(SCc2ccc([N+](=O)[O-])cc2)n1-c1ccc(F)cc1 [Compound 3j, 6-Chloro-3-(4-fluorophenyl)-2-((4-nitrobenzyl)thio)quinazolin-4(3H)-one] | – | 50.9 | 22.48 ± 0.12 | 31.6 | 13.96 ± 0.12 | – | – | – | – | – | – | 78.3 µg/mL and 177 µM | – | – |
| O=c1c2cc(Cl)ccc2nc(SCc2cc(C(F)(F)F)cc(C(F)(F)F)c2)n1-c1ccc(F)cc1 [Compound 3g, 2-((3,5-Bis(trifluoromethyl)benzyl)thio)-6-chloro-3-(4-fluorophenyl)quinazolin-4(3H)-one] | – | 50.5 | 26.92 ± 0.09 | 38.1 | 20.3 ± 0.23 | – | – | 0.0578 ± 0.00275 | – | – | – | 70.4 µg/mL and 132 µM | 0.0774 | 90.5 ± 2.16 |
| N#Cc1ccc(CSc2nc3ccc(Cl)cc3c(=O)n2-c2ccc(F)cc2)cc1 [Compound 3i, 4-(((6-Chloro-3-(4-fluorophenyl)-4-oxo-3,4-dihydroquinazolin-2-yl)thio)methyl)benzonitrile] | – | 95.6 | 40.33 ± 0.11 | 62.8 | 26.49 ± 0.13 | – | – | – | – | – | – | 86.5 µg/mL and 205 µM | – | – |
